Measured values gathered from unrelated publications.
Protocols differ between the studies behind these lines.
Target: Ephrin type-B receptor 2 (EPHB2, Homo sapiens, UniProt P29323)
Residues used in one study (P29323 19-1055): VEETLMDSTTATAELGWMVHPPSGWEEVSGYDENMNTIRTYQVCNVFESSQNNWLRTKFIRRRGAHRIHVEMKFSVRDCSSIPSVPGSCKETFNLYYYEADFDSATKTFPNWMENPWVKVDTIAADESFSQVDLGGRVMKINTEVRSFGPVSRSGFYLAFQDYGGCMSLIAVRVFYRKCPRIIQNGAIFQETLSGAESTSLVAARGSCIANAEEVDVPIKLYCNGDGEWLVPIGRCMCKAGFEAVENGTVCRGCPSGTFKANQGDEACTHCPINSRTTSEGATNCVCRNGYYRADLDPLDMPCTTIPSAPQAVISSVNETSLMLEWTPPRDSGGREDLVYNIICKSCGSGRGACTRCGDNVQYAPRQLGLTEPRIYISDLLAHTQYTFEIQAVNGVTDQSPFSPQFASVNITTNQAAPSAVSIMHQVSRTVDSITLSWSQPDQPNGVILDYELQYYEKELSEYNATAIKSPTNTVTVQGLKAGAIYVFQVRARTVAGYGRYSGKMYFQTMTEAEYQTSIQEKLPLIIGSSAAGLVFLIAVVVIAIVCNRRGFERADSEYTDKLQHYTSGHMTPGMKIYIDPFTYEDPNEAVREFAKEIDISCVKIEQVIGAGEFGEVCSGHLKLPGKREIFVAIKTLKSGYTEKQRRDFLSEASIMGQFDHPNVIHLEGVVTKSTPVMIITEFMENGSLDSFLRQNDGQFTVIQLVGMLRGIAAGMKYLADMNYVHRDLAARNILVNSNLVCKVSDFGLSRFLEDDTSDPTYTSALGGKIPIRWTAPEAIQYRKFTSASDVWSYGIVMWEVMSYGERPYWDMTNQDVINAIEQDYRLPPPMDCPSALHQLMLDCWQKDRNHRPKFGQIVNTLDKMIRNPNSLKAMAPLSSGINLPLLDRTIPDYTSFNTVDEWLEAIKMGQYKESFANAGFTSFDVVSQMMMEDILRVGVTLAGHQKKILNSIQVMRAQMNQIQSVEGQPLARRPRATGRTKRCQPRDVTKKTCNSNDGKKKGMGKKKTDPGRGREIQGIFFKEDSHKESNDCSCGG

| SMILES | read-out | technique | concentration | remaining binding |
| --- | --- | --- | --- | --- |
| O=C(NCC1CCOCC1)c1n[nH]cc1NC(=O)c1c(F)cccc1F | binding | competition with immobilised ligand | 1 µM | 98% |
| CCN1CCN(Cc2ccc(C(=O)Nc3ccc(C)c(Oc4ccc5c(c4)CC(=O)N5)c3)cc2C(F)(F)F)CC1 | binding | competition with immobilised ligand | 1 µM | 100% |
| CO[C@@H](C)c1c(Nc2ccc([C@H](N(C)C(=O)C3CCS(=O)(=O)CC3)C(F)(F)F)cc2)cnc2cc(Cl)nn12 | cell-free assay | competition with immobilised ligand | 1 µM | 76% |
| CN(C)c1ncc(F)c(-c2cnn3ncccc23)n1 | binding | – | 1 µM | 100% |
| COc1cnc(Nc2cccc(S(N)(=O)=O)c2)nc1N1CCN(c2ccccc2)C(=O)C1 | binding | competition with immobilised ligand | 1 µM | 99% |
| COc1ccnn2ncc(-c3ccnc(N(C)C)n3)c12 | binding | – | 1 µM | 100% |
| O=C(NCCCN1CCOCC1)c1ccc(Nc2nccc(-c3cc4ccccc4s3)n2)cc1 | binding | competition with immobilised ligand | 1 µM | 98% |
| N[C@H]1CCN(c2nccc(-c3cnn4ncccc34)n2)C1 | binding | – | 1 µM | 100% |
| COCCOc1nc(-c2ccc(Cl)nc2)nc2c1CN(C(=O)c1ncn3ccccc13)CC2 | cell-free assay | competition with immobilised ligand | 0.1 µM | 79% |
| O=C(NCCCN1CCOCC1)c1ccc(Nc2ncc(Cl)c(-c3ccc(Cl)s3)n2)cc1 | binding | competition with immobilised ligand | 1 µM | 100% |
| CN(CCCC(F)(F)F)c1nccc(-c2cnn3ncccc23)n1 | binding | – | 1 µM | 84% |
| Cc1cnc(Nc2ccc(C(=O)N3CCC(N4CCCC4)CC3)cc2)nc1-c1cc2ccccc2s1 | binding | competition with immobilised ligand | 1 µM | 65% |
| CO[C@H]1CC[C@H](CNc2ccc(S(=O)(=O)NC(=O)c3ccc(N4CCN(CC5=C(c6ccc(Cl)cc6)CC(C)(C)CC5)CC4)cc3Oc3cnc4[nH]ccc4c3)cc2[N+](=O)[O-])CC1 | cell-free assay | competition with immobilised ligand | 1 µM | 75% |
| C[C@@H]1CCN(c2nccc(-c3cnn4ncccc34)n2)C1 | binding | – | 1 µM | 100% |
| Cc1nccc(COC(=O)N2C[C@@H]3[C@@H](CNC(=O)c4ccc5[nH]nnc5c4)[C@@H]3C2)n1 | cell-free assay | competition with immobilised ligand | 1 µM | 100% |
| Nc1ncc2c(n1)-c1c([nH]c3ccc(C#CC4CC4)cc13)CCCC2 | binding | competition with immobilised ligand | 1 µM | 90% |
| Cn1cc(Cl)c2c(Oc3c(F)cc(Nc4cc(Cl)nc(N)n4)cc3F)ccnc21 | cell-free assay | competition with immobilised ligand | 0.1 µM | 100% |
| CN(c1nccc(-c2cnn3ncccc23)n1)C1CC1 | binding | – | 1 µM | 100% |
